Activity calls are given as the source filed them. The rule behind the calls is not given here.
Key:
[1] = tested on: OCI-AML2; test: Induction of cell death in human OCI-AML2 cells assessed as increase in PI uptake at 6.25 uM incubated for 6 hrs by PI staining based fluorescence analysis; format: functional
Method in brief: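 PI flux assay. 2 × 10^4 MV4;11 (WT, CARD8−/− or CASP1−/−) or OCI-AML2 cells in RPMI were given compound at 6.25 μM plus PI at 10 μM final. Fluorescence (Ex/Em 535/617 nm) was read every 5 min at 37 °C for 6 h, baseline-corrected to DMSO and normalized to the maximum response. n = 3.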

[2] = Stability in human MV4-11 cells assessed as retention time of parent compound incubated for 24 hrs by LC/MS analysis; format: ADME, cell-based; conditions: mv4-11, 24 h
Method in brief: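 Compound was held in MV4;11 conditioned medium for 24 h at 37 °C, then LC/MS was run, recording the retention times of the parent ester and its free acid.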

[3] = Drug metabolism of the compound in human MV4-11 cells assessed as de-esterified metabolite formation by LC-MS analysis; format: ADME, cell-based
[4] = tested on: MV4-11; test: Cytotoxicity against human MV4-11 cells assessed as reduction in cell viability at 0.015 to 100 uM incubated for 24 hrs by celltiter-glo assay; format: functional; conditions: dose 0.015-100 µM
Method in brief: (§1)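 MV4;11 cells (WT or CASP1−/−), grown in RPMI 1640 with 10% FBS at 37 °C, 5% CO2, plated 2000 cells/well, dosed by pintool across 100 μM to 15.2 nM in three-fold steps for 24 h. Viability by CellTiter-Glo luminescence after 2 min shaking and 10 min at 25 °C. IC50 as mean ± SEM of three biological replicates.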

[5] = tested on: MV4-11; test: Cytotoxicity against CASP1 knockout human MV4-11 cells assessed as reduction in cell viability at 0.015 to 100 uM incubated for 24 hrs by celltiter-glo assay; format: functional; conditions: dose 0.015-100 µM; method in brief: as §1
[6] = Drug metabolism in human MV4-11 cell culture supernatant assessed as (S)-1-((2S,3R)-3-amino-2-hydroxy-5-methylhexanoyl)pyrrolidine-2-carboxylic acid formation measured within 30 mins by LC-MS analysis; format: ADME, cell-based; conditions: mv4-11, 0.5 h
[7] = Stability of the compound in human MV4-11 cells assessed as de-esterification by measuring parent compound remaining measured after 24 hrs by LC-MS analysis; format: ADME, cell-based; conditions: read-out: Stability
Method in brief: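 Compound was incubated in conditioned medium from MV4;11 cells for 24 h at 37 °C, and LC/MS then measured intact ester remaining and the de-esterified free acid. n = 3, mean ± SEM.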

SMILES | Activity [1] | Retention_time [2] [min] | Drug metabolism [3] | Activity [4] [%] | Activity [5] [%] | Drug metabolism [6] | remaining at 24 h [7] [%]
COC(=O)[C@H](CC(C)C)NC(=O)[C@@H]1CCCN1C(=O)[C@@H](O)[C@H](N)CC(C)C | Active | 2.82 | Metabolite_Detected | – | – | – | –
COC(=O)[C@@H]1CCCN1C(=O)[C@@H](O)[C@H](N)CC(C)C | – | – | – | 28 | 95 | Metabolite_Detected | 50

— ChEMBL document CHEMBL5380787, “Optimized M24B Aminopeptidase Inhibitors for CARD8 Inflammasome Activation” (J Med Chem, 2023)
